Like-named read-outs stand apart in the source and are kept apart here.
Tests used:
[1] = type: in vivo, human; details: for Tmax / concentration at 2 h / half-life: human, po; for AUC0-t: single oral tablet 4/1.25 mg, fasting, mean ± SD
Summary of the method: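 Ten healthy Chinese volunteers, fasted at least 10 h overnight, took one oral ACE-inhibitor/diuretic combination tablet (4 mg/1.25 mg) with 240 mL warm water. Blood was drawn into two K2EDTA tubes pre-dose and at 0.25–48 h. One tube was spun (3000 rpm, 10 min) for plasma and the other kept as whole blood, both stored at −80 °C. Parent drugs were extracted by acetonitrile precipitation and the metabolite by 14% perchloric acid, then measured by LC-MS/MS against internal standard. AUC0-t ran to 6 h for the ACE inhibitor and to 48 h otherwise.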

[2] = cited from earlier work
[3] = cited from earlier work; remark: listed apart in the source
[4] = whole blood, dose 1.5 mg, indapamide sustained-release tablets, ref 11
[5] = whole blood, dose 1.5 mg, indapamide sustained-release tablets, ref 21

Row | Compound | Tmax ([1]; plasma) [h] | concentration at 2 h ([1]; plasma) [ng/mL] | half-life ([1]; plasma) [h] | Tmax ([1]; whole blood) [h] | concentration at 2 h ([1]; whole blood) [ng/mL] | half-life ([1]; whole blood) [h] | Cmax ([3]; plasma, dose 4 mg, ref 22) [ng/mL] | Tmax ([3]; plasma, dose 4 mg, ref 22) [h] | Cmax ([3]; plasma, dose 4 mg, ref 24) [ng/mL] | Tmax ([3]; plasma, dose 4 mg, ref 24) [h] | AUC0-t ([3]; plasma, dose 4 mg, t = 120 h) [ng·h/mL] | other results
1 | CC1Cc2ccccc2N1NC(=O)c1ccc(Cl)c(S(N)(=O)=O)c1 (stereo not shown) [Indapamide, indapamide] | 1.8 ± 0.8 | 5.32 | 13.4 ± 2.4 | 1.6 ± 0.6 | 14.9 | 13.5 ± 1.6 | – | – | – | – | – | AUC0-t ([1]; whole blood, t = 48 h): 882 ± 126 ng·h/mL; Binding to the red blood cell [2]: high binding to the red blood cell; Tmax ([3]; whole blood, dose 1.25 mg): 2.4 ± 1.1 h; AUC0-t ([3]; whole blood, dose 1.25 mg, t = 96 h): 1152 ± 429 ng·h/mL; Cmax [3, 4]: 43.6 ± 16.1 ng/mL; Tmax [3, 4]: 10.3 ± 5.3 h; Cmax [3, 5]: 41.1 ± 7.6 ng/mL; Tmax [3, 5]: 8.0 ± 3.0 h; AUC0-t ([3]; whole blood, dose 1.5 mg, indapamide sustained-release tablets, t = 96 h, ref 11): 1318 ± 303 ng·h/mL; AUC0-t ([3]; whole blood, dose 1.5 mg, indapamide sustained-release tablets, t = 96 h, ref 21): 1268 ± 279 ng·h/mL
2 | CCC[C@H](N[C@@H](C)C(=O)N1[C@H](C(=O)O)C[C@@H]2CCCC[C@@H]21)C(=O)OCC [Perindopril, perindopril] | 0.65 ± 0.1 | 11.1 | 0.96 ± 0.3 | 0.7 ± 0.2 | 7.35 | 1.11 ± 0.4 | 63.9 ± 18.0 | 0.66 ± 0.2 | 72 ± 20 | 0.75 | 106 ± 32 | AUC0-t ([1]; plasma, t = 6 h): 51.4 ± 12.8 ng·h/mL; Binding in blood [2]: bind mainly to plasma protein in blood; Cmax ([3]; plasma, dose 4 mg, ref 16): 36.5 ± 11.4 ng/mL; Tmax ([3]; plasma, dose 4 mg, ref 16): 0.66 ± 0.2 h; AUC0-t ([3]; plasma, dose 4 mg, t = 5 h): 70.3 ± 14.4 ng·h/mL; AUC0-t ([3]; plasma, dose 4 mg, t = 96 h): 41.7 ± 10.0 ng·h/mL
3 | CCC[C@H](N[C@@H](C)C(=O)N1[C@H](C(=O)O)C[C@@H]2CCCC[C@@H]21)C(=O)O [Perindoprilat, perindoprilat] | 6.4 ± 1.3 | 2.49 | 17 ± 6.5 | 5.8 ± 1.1 | 1.31 | 18.2 ± 7.3 | 5.91 ± 2.9 | 6.3 ± 1.2 | 4.9 ± 2.7 | 6 | 191 ± 76 | AUC0-t ([1]; plasma, t = 48 h): 108 ± 34.7 ng·h/mL; Cmax ([3]; plasma, dose 4 mg, one significant digit): 5 ± 2 ng/mL; Tmax ([3]; plasma, dose 4 mg, ref 23): 4.3 ± 2.9 h; AUC0-t ([3]; plasma, dose 4 mg, t = 72 h, ref 22): 111 ± 18.4 ng·h/mL; AUC0-t ([3]; plasma, dose 4 mg, t = 72 h, ref 23): 92 ± 30 ng·h/mL

Reference: paper PMC6190495 (Journal of Pharmaceutical Analysis, 2018)
